Data: ChEMBL document CHEMBL1255514, “Discovery of 8-azabicyclo[3.2.1]octan-3-yloxy-benzamides as selective antagonists of the kappa opioid receptor. Part 1” (Bioorg Med Chem Lett, 2010)

How the values were obtained:
[1] = biological target: T1, Kappa-type opioid receptor (Homo sapiens, UniProt P41145); experiment: Binding affinity to kappa opioid receptor
[2] = biological target: T1, Kappa-type opioid receptor; experiment: Antagonist activity at human kappa opioid receptor assessed as inhibition of dynorphin A-induced [35S]GTPgammaS binding; type: functional
Mu-type opioid receptor = Mu-type opioid receptor (Homo sapiens, UniProt P35372); experiment: Antagonist activity at human mu opioid receptor assessed as inhibition of DAMGO-stimulated [35S]GTPgammaS binding; type: functional
Mu-type opioid receptor, sequence (P35372 whole entry): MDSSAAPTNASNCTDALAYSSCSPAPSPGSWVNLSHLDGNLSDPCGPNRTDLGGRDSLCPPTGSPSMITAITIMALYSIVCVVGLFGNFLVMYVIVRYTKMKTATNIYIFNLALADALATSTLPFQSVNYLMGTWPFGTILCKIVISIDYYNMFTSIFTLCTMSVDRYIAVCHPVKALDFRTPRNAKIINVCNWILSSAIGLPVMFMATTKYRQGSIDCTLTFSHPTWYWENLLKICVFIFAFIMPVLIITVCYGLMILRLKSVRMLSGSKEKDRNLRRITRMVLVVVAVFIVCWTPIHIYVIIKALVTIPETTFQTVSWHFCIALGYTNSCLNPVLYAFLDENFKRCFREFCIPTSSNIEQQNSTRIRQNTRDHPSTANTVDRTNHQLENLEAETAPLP

[3] = biological target: Delta-type opioid receptor (Homo sapiens, UniProt P41143); experiment: Antagonist activity at human delta opioid receptor assessed as inhibition of SNC80-stimulated [35S]GTPgammaS binding; type: functional
Delta-type opioid receptor, sequence (P41143 whole entry): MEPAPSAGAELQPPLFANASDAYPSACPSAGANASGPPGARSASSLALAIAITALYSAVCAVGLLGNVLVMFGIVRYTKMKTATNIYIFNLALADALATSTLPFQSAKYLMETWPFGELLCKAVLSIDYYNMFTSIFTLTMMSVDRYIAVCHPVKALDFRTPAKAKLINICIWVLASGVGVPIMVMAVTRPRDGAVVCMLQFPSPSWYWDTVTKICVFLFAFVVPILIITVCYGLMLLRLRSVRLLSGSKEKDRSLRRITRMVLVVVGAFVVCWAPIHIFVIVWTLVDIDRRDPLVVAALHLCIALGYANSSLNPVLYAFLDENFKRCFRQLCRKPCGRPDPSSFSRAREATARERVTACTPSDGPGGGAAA

[4] = Apparent permeability from apical to basolateral side of MDCK cells expressing MDR1; type: ADME, cell-based, Canis lupus familiaris; conditions: dog
Procedure, shortened: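 MDCK cells stably expressing human MDR1 P-glycoprotein grown as monolayer; apical-to-basolateral transport rate reported in nm/s.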

Plasma = experiment: Fraction unbound in rat plasma; type: ADME, cell-free
[5] = Intrinsic clearance in human liver microsomes; type: ADME, Microsome
Procedure, shortened: (§1)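 Standard liver microsomal stability protocol using human or rat liver microsomes; intrinsic clearance expressed per mg microsomal protein per minute.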

[6] = Intrinsic clearance in rat liver microsomes; type: ADME, Microsome; procedure, shortened: as §1
[7] = biological target: Voltage-gated inwardly rectifying potassium channel KCNH2 (Homo sapiens, UniProt Q12809)
Voltage-gated inwardly rectifying potassium channel KCNH2, sequence (Q12809 whole entry): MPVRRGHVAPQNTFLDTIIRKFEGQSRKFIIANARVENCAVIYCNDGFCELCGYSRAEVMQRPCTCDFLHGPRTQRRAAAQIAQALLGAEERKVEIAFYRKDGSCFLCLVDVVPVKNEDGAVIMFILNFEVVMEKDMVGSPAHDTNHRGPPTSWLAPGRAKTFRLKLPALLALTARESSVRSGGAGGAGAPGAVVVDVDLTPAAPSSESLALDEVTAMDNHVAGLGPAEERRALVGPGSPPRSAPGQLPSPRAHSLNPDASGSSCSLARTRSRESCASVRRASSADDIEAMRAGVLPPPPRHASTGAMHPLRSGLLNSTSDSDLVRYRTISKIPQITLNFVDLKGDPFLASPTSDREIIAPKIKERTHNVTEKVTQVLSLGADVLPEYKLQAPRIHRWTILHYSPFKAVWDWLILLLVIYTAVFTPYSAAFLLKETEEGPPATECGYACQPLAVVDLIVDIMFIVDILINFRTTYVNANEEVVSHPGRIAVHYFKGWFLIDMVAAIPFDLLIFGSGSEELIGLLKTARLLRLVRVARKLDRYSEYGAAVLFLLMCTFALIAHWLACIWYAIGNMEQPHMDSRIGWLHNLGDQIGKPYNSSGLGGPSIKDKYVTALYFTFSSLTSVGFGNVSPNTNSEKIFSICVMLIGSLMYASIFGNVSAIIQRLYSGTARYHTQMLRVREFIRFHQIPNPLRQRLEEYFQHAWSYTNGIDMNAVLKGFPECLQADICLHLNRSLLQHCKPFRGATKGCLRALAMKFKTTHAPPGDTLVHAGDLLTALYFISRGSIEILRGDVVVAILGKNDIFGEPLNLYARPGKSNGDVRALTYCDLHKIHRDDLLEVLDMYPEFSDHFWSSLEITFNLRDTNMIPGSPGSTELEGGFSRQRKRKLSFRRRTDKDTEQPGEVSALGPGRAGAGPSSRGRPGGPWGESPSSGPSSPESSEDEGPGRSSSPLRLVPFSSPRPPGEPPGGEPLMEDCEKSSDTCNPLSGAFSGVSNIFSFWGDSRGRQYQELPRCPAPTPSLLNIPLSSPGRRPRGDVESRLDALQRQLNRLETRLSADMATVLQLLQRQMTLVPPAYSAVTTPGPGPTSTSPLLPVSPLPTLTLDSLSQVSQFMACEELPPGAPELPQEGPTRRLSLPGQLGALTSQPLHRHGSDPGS

[8] = Clearance in Sprague-Dawley rat at 2 umol/kg, iv; type: ADME, organism-based; conditions: in vivo
[9] = Ratio of drug level in brain to plasma in Sprague-Dawley rat at 5 umol/kg, iv; type: ADME, organism-based; conditions: brain and plasma, read-out: BPR
Procedure, shortened: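 Total brain and plasma concentrations measured 2 h after a 5 µmol/kg intravenous infusion in rats; brain/plasma ratio calculated.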

[10] = Volume of distribution at steady state in Sprague-Dawley rat at 2 umol/kg, iv; type: ADME, organism-based; conditions: in vivo, read-out: Vdss
Rattus norvegicus = experiment: Antidiuretic activity against U50488-induced diuresis in sc dosed Sprague-Dawley rat; type: functional; conditions: Urine, read-out: ID50 (the source's name)
[11] = Half life in Sprague-Dawley rat at 2 umol/kg, iv; type: ADME, organism-based; conditions: in vivo
[12] = Oral bioavailability in Sprague-Dawley rat at 6 umol/kg, po; type: ADME, organism-based; conditions: in vivo

T1 sequence (P41145 whole entry): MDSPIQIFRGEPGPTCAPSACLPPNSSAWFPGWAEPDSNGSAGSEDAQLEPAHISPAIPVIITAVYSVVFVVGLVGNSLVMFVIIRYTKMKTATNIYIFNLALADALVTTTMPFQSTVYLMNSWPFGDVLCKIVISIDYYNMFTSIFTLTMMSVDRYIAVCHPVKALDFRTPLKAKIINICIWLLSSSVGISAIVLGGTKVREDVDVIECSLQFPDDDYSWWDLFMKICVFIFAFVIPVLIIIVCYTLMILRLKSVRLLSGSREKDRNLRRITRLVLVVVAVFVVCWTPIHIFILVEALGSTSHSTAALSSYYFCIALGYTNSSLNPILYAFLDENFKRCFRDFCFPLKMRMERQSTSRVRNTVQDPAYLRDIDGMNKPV

SMILES	IC50 [2]	IC50 (Mu-type opioid receptor)	IC50 [3]	also measured
CC(C)[C@@H](CN1CC[C@@](C)(c2cccc(O)c2)[C@@H](C)C1)NC(=O)[C@H]1Cc2ccccc2CN1	0.0005 µM	0.041 µM	1.28 µM	Ki [1]: 0.0003 µM
Cc1ccc(CN2[C@@H]3CC[C@H]2C[C@H](Oc2cccc(C(N)=O)c2)C3)o1	0.386 µM	10.9 µM	22 µM	
NC(=O)c1cccc(OC2CCN(CC3CC3)CC2)c1	28.2 µM			Ki [1]: 0.146 µM
C[C@H](c1ccccc1)N1[C@@H]2CC[C@H]1C[C@H](Oc1cccc(C(N)=O)c1)C2	0.683 µM	> 24.4 µM		
C[C@@H](c1ccccc1)N1[C@@H]2CC[C@H]1C[C@H](Oc1cccc(C(N)=O)c1)C2	20.5 µM	> 30 µM		
O=C(Nc1cccc(NC(=O)c2cccc(N3CCOCC3)c2)c1)c1cccc(OC2CCN(CC3CC3)CC2)c1	0.077 µM	> 30 µM	> 30 µM	Ki [1]: 0.0005 µM; Papp A→B [4]: < 1 ×10⁻⁶ cm/s
Cc1ccc([C@@H](C)N2[C@@H]3CC[C@H]2C[C@H](Oc2cccc(C(N)=O)c2)C3)s1	0.111 µM			
COc1cccc([C@@H](C)N2[C@@H]3CC[C@H]2C[C@H](Oc2cccc(C(N)=O)c2)C3)c1	0.046 µM	1.05 µM		
NC(=O)c1cccc(OC2CCN(Cc3ccccc3)CC2)c1	0.585 µM	> 30 µM	> 30 µM	Ki [1]: 0.075 µM
Cc1ccc([C@@H](C)N2[C@@H]3CC[C@H]2C[C@H](Oc2cccc(C(N)=O)c2)C3)cn1				PPB (Plasma): 81%; Papp A→B [4]: 9.1 ×10⁻⁶ cm/s; microsomal CLint [5]: < 4 µL/min/mg; microsomal CLint [6]: 14 µL/min/mg
C[C@H](c1ccnc(Cl)c1)N1[C@@H]2CC[C@H]1C[C@H](Oc1cccc(C(N)=O)c1)C2	0.307 µM	22.9 µM		
NC(=O)c1cccc(O[C@@H]2C[C@H]3CC[C@@H](C2)N3Cc2cccs2)c1	0.215 µM	9.36 µM	> 30 µM	IC50 [7]: 0.43 µM
Cc1ccc(CN2[C@@H]3CC[C@H]2C[C@H](Oc2cccc(C(N)=O)c2)C3)s1				clearance [8]: 113 mL/min/kg; PPB (Plasma): 50%; Papp A→B [4]: 13 ×10⁻⁶ cm/s; Kp [9]: 4; microsomal CLint [5]: 31 µL/min/mg; Vd [10]: 5.1 L/kg; ED50 (Rattus norvegicus): 0.006 µmol/kg; half-life [11]: 1 h; microsomal CLint [6]: 379 µL/min/mg; bioavailability [12]: 1.7%
NC(=O)c1cccc(O[C@@H]2C[C@H]3CC[C@@H](C2)N3CCc2ccccc2)c1	0.754 µM	0.424 µM	2.15 µM	
NC(=O)c1cccc(O[C@@H]2C[C@H]3CC[C@@H](C2)N3CCCc2ccccc2)c1	0.342 µM	0.659 µM	4 µM	
Cc1ccc(CN2[C@@H]3CC[C@H]2C[C@H](Oc2cccc(C(N)=O)c2)C3)cc1	0.049 µM	0.482 µM	10.9 µM	
Cc1ccccc1CN1[C@@H]2CC[C@H]1C[C@H](Oc1cccc(C(N)=O)c1)C2		17.6 µM	> 30 µM	
NC(=O)c1cccc(O[C@@H]2C[C@H]3CC[C@@H](C2)N3Cc2ccncc2)c1			> 24.7 µM	

SMILES	IC50 [2]	IC50 (Mu-type opioid receptor)	IC50 [3]	also measured
NC(=O)c1cccc(O[C@@H]2C[C@H]3CC[C@@H](C2)N3Cc2cccnc2)c1	0.431 µM	2.89 µM	> 21.9 µM	
NC(=O)c1cccc(O[C@@H]2C[C@H]3CC[C@@H](C2)N3Cc2ccccn2)c1	3.16 µM	19 µM	> 30 µM	IC50 [7]: 1.9 µM
CN1[C@@H]2CC[C@H]1C[C@H](Oc1cccc(C(N)=O)c1)C2	12.6 µM			
NC(=O)c1cccc(O[C@@H]2C[C@H]3CC[C@@H](C2)N3CC2CC2)c1	6.69 µM	> 30 µM	> 30 µM	
NC(=O)c1cccc(O[C@@H]2C[C@H]3CC[C@@H](C2)N3CC2CCCCC2)c1				clearance [8]: 184 mL/min/kg; Papp A→B [4]: 8.3 ×10⁻⁶ cm/s; Kp [9]: 5; microsomal CLint [5]: < 4 µL/min/mg; Vd [10]: 9.5 L/kg; half-life [11]: 1 h; microsomal CLint [6]: 196 µL/min/mg; bioavailability [12]: 1.8%
NC(=O)c1cccc(O[C@@H]2C[C@H]3CC[C@@H](C2)N3Cc2ccc3c(c2)OCO3)c1	0.011 µM	0.307 µM	4.84 µM	
CS(=O)(=O)Cc1ccc(CN2[C@@H]3CC[C@H]2C[C@H](Oc2cccc(C(N)=O)c2)C3)cc1	0.039 µM	0.576 µM	5.39 µM	
Cn1cc(CN2[C@@H]3CC[C@H]2C[C@H](Oc2cccc(C(N)=O)c2)C3)cn1	0.524 µM	9.43 µM	> 27.3 µM	
NC(=O)c1cccc(O[C@@H]2C[C@H]3CC[C@@H](C2)N3CC(=O)N2CCCC2)c1	3.41 µM	21.1 µM	> 30 µM	IC50 [7]: > 33 µM
NC(=O)c1cccc(O[C@@H]2C[C@H]3CC[C@@H](C2)N3CC(=O)Nc2ccccc2)c1	0.345 µM	0.253 µM	2.67 µM	IC50 [7]: 0.72 µM
CC(c1ccccc1)N1[C@@H]2CC[C@H]1C[C@H](Oc1cccc(C(N)=O)c1)C2 (stereo partly specified)	1 µM	19.8 µM		
Cc1ccc(C(C)N2[C@@H]3CC[C@H]2C[C@H](Oc2cccc(C(N)=O)c2)C3)s1 (stereo partly specified)	0.355 µM			
Cc1ccccc1C(C)N1[C@@H]2CC[C@H]1C[C@H](Oc1cccc(C(N)=O)c1)C2 (stereo partly specified)	0.846 µM	16.8 µM		
NC(=O)c1cccc(O[C@@H]2C[C@H]3CC[C@@H](C2)N3C2CCCc3ccccc32)c1 (stereo partly specified)	2.19 µM	22.7 µM		
NC(=O)c1cccc(O[C@@H]2C[C@H]3CC[C@@H](C2)N3C2CCCCC2)c1	1.13 µM	9.41 µM		
CC(C)(c1ccccc1)N1[C@@H]2CC[C@H]1C[C@H](Oc1cccc(C(N)=O)c1)C2	13.3 µM			
NC(=O)c1cccc(O[C@@H]2C[C@H]3CC[C@@H](C2)N3C2(c3ccccc3)CC2)c1	24.2 µM	> 30 µM		
CC(c1ccncc1)N1[C@@H]2CC[C@H]1C[C@H](Oc1cccc(C(N)=O)c1)C2 (stereo partly specified)		> 30 µM		
